In the RNAGym collection of RNA variant scans (doi:10.1002/anie.201605470):

B1: Osa-1-4 twister ribozyme (parent)
chain: CCGCCUAACACUGCCAAUGCCGGUCCCAAGCCCGGAUAAAAGUGGAGGGGGCGG

Variants of: B1
Assay: self-cleavage, relative activity (ratio to wild type); higher = more cleavage; co-transcriptional
Outline: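 A DNA template encoding a 54-nucleotide twister ribozyme from Oryza sativa was made so that each of the 48 positions downstream of the cleavage site carried 97 % wild-type base and 1 % of each other base. Transcription in vitro ran for 2 h at 37 °C, during which the ribozyme could cleave itself. Reverse transcription used a template-switching oligonucleotide, and the products were PCR-amplified and deep-sequenced. Each read was scored as cleaved or uncleaved by whether upstream sequence was present, and relative activity is the fraction cleaved normalised to wild type.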
A40G C32G showed a self-cleavage of 0.1. With A40G C32U the self-cleavage was 0.09. In the case of A40G C33A, the self-cleavage is reported as 0.08. A40G C33G showed a self-cleavage of 0.06. With A40G C33U the self-cleavage was 0.15. Variant A40G C52A has a self-cleavage of 0.52. A40G C52G showed a self-cleavage of 0.65. A40G C52U gave a self-cleavage of 0.94. Variant A40G G13A has a self-cleavage of 0.06. In the case of A40G G13C, the self-cleavage is reported as 0.03. For A40G G13U, the self-cleavage was 0.02. With A40G G19A the self-cleavage was 0.18. In the case of A40G G19C, the self-cleavage is reported as 0.07. With A40G G19U the self-cleavage was 0.11. Variant A40G G22A has a self-cleavage of 0.46. A40G G22C gave a self-cleavage of 0.06. In the case of A40G G22U, the self-cleavage is reported as 0.16. Variant A40G G23A has a self-cleavage of 0.12. For A40G G23C, the self-cleavage was 0.06. Work on A40G G23U yielded a self-cleavage of 0.05. Variant A40G G30A has a self-cleavage of 0.03. Variant A40G G30C has a self-cleavage of 0.04. In the case of A40G G30U, the self-cleavage is reported as 0.05. Work on A40G G34A yielded a self-cleavage of 0.44. A40G G34C gave a self-cleavage of 0.2. A40G G34U gave a self-cleavage of 0.22. A40G G35A showed a self-cleavage of 0.71. Work on A40G G35C yielded a self-cleavage of 0.12. Work on A40G G35U yielded a self-cleavage of 0.69. With A40G G42A the self-cleavage was 0.14. Variant A40G G42C has a self-cleavage of 0.13. Work on A40G G42U yielded a self-cleavage of 0.07. In the case of A40G G44A, the self-cleavage is reported as 0.21. A40G G44C showed a self-cleavage of 0.64. A40G G44U showed a self-cleavage of 0.38. For A40G G45A, the self-cleavage was 0.09. With A40G G45C the self-cleavage was 0.07. With A40G G45U the self-cleavage was 0.07. Work on A40G G47A yielded a self-cleavage of 0.11. A40G G47C gave a self-cleavage of 0.06. With A40G G47U the self-cleavage was 0.1. Work on A40G G48A yielded a self-cleavage of 0.08. With A40G G48C the self-cleavage was 0.08. With A40G G48U the self-cleavage was 0.06. In the case of A40G G49A, the self-cleavage is reported as 0.09. For A40G G49C, the self-cleavage was 0.07. In the case of A40G G49U, the self-cleavage is reported as 0.09. For A40G G50A, the self-cleavage was 0.43. For A40G G50C, the self-cleavage was 0.29. A40G G50U gave a self-cleavage of 0.54. A40G G51A showed a self-cleavage of 0.25. Variant A40G G51C has a self-cleavage of 0.07. With A40G G51U the self-cleavage was 0.12. A40G G53A showed a self-cleavage of 0.2. With A40G G53C the self-cleavage was 0.08. In the case of A40G G53U, the self-cleavage is reported as 0.12. A40G G54A showed a self-cleavage of 0.3. For A40G G54C, the self-cleavage was 0.26. With A40G G54U the self-cleavage was 0.46. In the case of A40G U12A, the self-cleavage is reported as 0.75. In the case of A40G U12C, the self-cleavage is reported as 0.79. In the case of A40G U12G, the self-cleavage is reported as 0.28. A40G U18A showed a self-cleavage of 0.88. A40G U18C gave a self-cleavage of 0.72. Work on A40G U18G yielded a self-cleavage of 0.76. A40G U24A showed a self-cleavage of 0.07. Variant A40G U24C has a self-cleavage of 0.08. A40G U24G gave a self-cleavage of 0.02. In the case of A40G U37A, the self-cleavage is reported as 0.91. A40G U37C gave a self-cleavage of 0.9. In the case of A40G U37G, the self-cleavage is reported as 1.02. For A40G U43A, the self-cleavage was 0.21. In the case of A40G U43C, the self-cleavage is reported as 0.14. In the case of A40G U43G, the self-cleavage is reported as 0.19. Work on A40U yielded a self-cleavage of 0.85. Work on A40U A7C yielded a self-cleavage of 0.04. Work on A40U A7G yielded a self-cleavage of 0.13. With A40U A7U the self-cleavage was 0.08. A40U A8C showed a self-cleavage of 0.05. A40U A8G showed a self-cleavage of 0.15. A40U A8U showed a self-cleavage of 0.07. A40U A41C showed a self-cleavage of 0.87. Work on A40U A41G yielded a self-cleavage of 0.1. In the case of A40U A41U, the self-cleavage is reported as 0.83. In the case of A40U A46C, the self-cleavage is reported as 0.05. A40U A46G showed a self-cleavage of 0.05. A40U A46U showed a self-cleavage of 0.07. Work on A40U C9A yielded a self-cleavage of 0.09. A40U C9G gave a self-cleavage of 0.17. Work on A40U C9U yielded a self-cleavage of 0.2. A40U C11A gave a self-cleavage of 0.1. A40U C11G gave a self-cleavage of 0.06. In the case of A40U C11U, the self-cleavage is reported as 0.33. With A40U C14A the self-cleavage was 0.15. With A40U C14G the self-cleavage was 0.13. Work on A40U C14U yielded a self-cleavage of 0.11. For A40U C15A, the self-cleavage was 0.11. With A40U C15G the self-cleavage was 0.11. Work on A40U C15U yielded a self-cleavage of 0.1. A40U C20A showed a self-cleavage of 0.64. For A40U C20G, the self-cleavage was 0.07. Variant A40U C20U has a self-cleavage of 0.81. With A40U C21A the self-cleavage was 0.15. In the case of A40U C21G, the self-cleavage is reported as 0.05. In the case of A40U C21U, the self-cleavage is reported as 0.59. A40U C25A showed a self-cleavage of 0.06. Work on A40U C25G yielded a self-cleavage of 0.05. Variant A40U C25U has a self-cleavage of 0.13. With A40U C26A the self-cleavage was 0.05. Variant A40U C26G has a self-cleavage of 0.08. In the case of A40U C26U, the self-cleavage is reported as 0.14. Work on A40U C27A yielded a self-cleavage of 0.09. Variant A40U C27G has a self-cleavage of 0.06. A40U C27U showed a self-cleavage of 0.1. A40U C31A showed a self-cleavage of 0.02. For A40U C31G, the self-cleavage was 0.07. Work on A40U C31U yielded a self-cleavage of 0.2. A40U C32A gave a self-cleavage of 0.07. A40U C32G showed a self-cleavage of 0.07. A40U C32U gave a self-cleavage of 0.08. Variant A40U C33A has a self-cleavage of 0.07. Variant A40U C33G has a self-cleavage of 0.06. A40U C33U showed a self-cleavage of 0.15. A40U C52A gave a self-cleavage of 0.4. A40U C52G gave a self-cleavage of 0.46. For A40U C52U, the self-cleavage was 0.74. A40U G13A showed a self-cleavage of 0.06. A40U G13C gave a self-cleavage of 0.02. Variant A40U G13U has a self-cleavage of 0.01. Variant A40U G19A has a self-cleavage of 0.17. In the case of A40U G19C, the self-cleavage is reported as 0.04. A40U G19U gave a self-cleavage of 0.08. A40U G22A showed a self-cleavage of 0.32. With A40U G22C the self-cleavage was 0.06. A40U G22U showed a self-cleavage of 0.21. In the case of A40U G23A, the self-cleavage is reported as 0.11. In the case of A40U G23C, the self-cleavage is reported as 0.04. In the case of A40U G23U, the self-cleavage is reported as 0.05. Work on A40U G30A yielded a self-cleavage of 0.03. With A40U G30C the self-cleavage was 0.04. A40U G30U gave a self-cleavage of 0.03. A40U G34A showed a self-cleavage of 0.23. In the case of A40U G34C, the self-cleavage is reported as 0.15. A40U G34U showed a self-cleavage of 0.18. For A40U G35A, the self-cleavage was 0.58. For A40U G35C, the self-cleavage was 0.09. Variant A40U G35U has a self-cleavage of 0.41. In the case of A40U G42A, the self-cleavage is reported as 0.1. For A40U G42C, the self-cleavage was 0.11. A40U G42U gave a self-cleavage of 0.06. In the case of A40U G44A, the self-cleavage is reported as 0.25. With A40U G44C the self-cleavage was 0.43. In the case of A40U G44U, the self-cleavage is reported as 0.26. With A40U G45A the self-cleavage was 0.07. In the case of A40U G45C, the self-cleavage is reported as 0.06. For A40U G45U, the self-cleavage was 0.07. Variant A40U G47A has a self-cleavage of 0.09. With A40U G47C the self-cleavage was 0.06. In the case of A40U G47U, the self-cleavage is reported as 0.09. In the case of A40U G48A, the self-cleavage is reported as 0.06. For A40U G48C, the self-cleavage was 0.05. Variant A40U G48U has a self-cleavage of 0.04. Variant A40U G49A has a self-cleavage of 0.07. In the case of A40U G49C, the self-cleavage is reported as 0.05. In the case of A40U G49U, the self-cleavage is reported as 0.08. In the case of A40U G50A, the self-cleavage is reported as 0.43. For A40U G50C, the self-cleavage was 0.18.
